Assay results reported in ChEMBL document CHEMBL1132980, “1,2,4-Triazolo[4,3-a]quinoxalin-1-one: a versatile tool for the synthesis of potent and selective adenosine receptor antagonists” (J Med Chem, 2000).
pKi: −log10 of the molar value.

Key:
Adenosine receptor A1 [1] = molecular target: T1, Adenosine receptor A1 (Bos taurus, UniProt P28190); experiment: Binding affinity towards adenosine A1 receptor of bovine brain membrane using [3H]-CHA at 20 uM
T1 sequence (P28190 whole entry): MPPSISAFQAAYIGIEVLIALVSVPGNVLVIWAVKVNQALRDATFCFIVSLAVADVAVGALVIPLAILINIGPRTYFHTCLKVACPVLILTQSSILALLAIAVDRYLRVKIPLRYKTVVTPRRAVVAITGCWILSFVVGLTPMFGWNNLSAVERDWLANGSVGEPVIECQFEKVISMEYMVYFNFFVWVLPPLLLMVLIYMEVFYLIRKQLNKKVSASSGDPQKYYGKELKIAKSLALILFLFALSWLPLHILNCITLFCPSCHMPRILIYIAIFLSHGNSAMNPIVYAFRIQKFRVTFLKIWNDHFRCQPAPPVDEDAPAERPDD

Adenosine receptor A3 [2] = molecular target: T2, Adenosine receptor A3 (Homo sapiens, UniProt P0DMS8); experiment: Binding affinity towards human adenosine A3 receptor expressed in HEK293 cells using [125I]AB-MECA at 1 uM; assay type: cell-based
T2 sequence (P0DMS8 whole entry): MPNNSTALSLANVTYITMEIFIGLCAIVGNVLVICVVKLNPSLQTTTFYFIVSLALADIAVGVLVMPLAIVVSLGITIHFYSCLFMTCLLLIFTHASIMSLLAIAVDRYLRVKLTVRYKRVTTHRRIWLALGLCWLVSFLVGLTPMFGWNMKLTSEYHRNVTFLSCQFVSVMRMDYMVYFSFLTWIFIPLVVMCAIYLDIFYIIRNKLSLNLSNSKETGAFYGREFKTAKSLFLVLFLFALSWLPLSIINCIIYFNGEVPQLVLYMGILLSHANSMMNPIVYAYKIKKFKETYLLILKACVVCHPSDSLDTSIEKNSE

Adenosine receptor A1 [3] = molecular target: T1, Adenosine receptor A1; experiment: Binding affinity towards adenosine A1 receptor of bovine brain membrane in presence of [3H]CHA at a concentration of 20 uM
Procedure, shortened: (§1)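 Compounds dissolved in DMSO (2% in buffer), with blank runs for solvent effect. Membrane protein measured after solubilization in 0.75 N NaOH against a BSA standard.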

Adenosine receptor A3 [4] = molecular target: T2, Adenosine receptor A3; experiment: Binding affinity towards human adenosine A3 receptor expressed in HEK293 cells in presence of [125I]-AB-MECA at a concentration of 1 uM; assay type: cell-based
[5] = test system: Adenosine receptor A2a (Bos taurus); experiment: Binding affinity towards adenosine A2A receptor of bovine striatal membrane in presence of [3H]-CGS- at a concentration of 20 uM
[6] = test system: Adenosine receptor A2a (Bos taurus); experiment: Binding affinity towards adenosine A2A receptor of bovine striatal membrane in presence of [3H]-CGS-
[7] = molecular target: Adenosine receptor A2a (Bos taurus); experiment: Binding affinity towards Adenosine A2A receptor of bovine striatal membrane using [3H]-CGS- at 20 uM
[8] = molecular target: T3, Adenosine receptor A1 (Bos taurus) (UniProt P28190); experiment: Binding affinity towards Adenosine A1 receptor of bovine brain membrane using [3H]-CHA at 20 uM; procedure, shortened: as §1
T3 sequence (whole entry): T1 sequence (P28190 whole entry)

[9] = molecular target: T4, Adenosine receptor A3 (Homo sapiens) (UniProt P0DMS8); experiment: Binding affinity towards human Adenosine A3 receptor expressed in HEK293 cells using [125I]AB-MECA at 1 uM; assay type: cell-based
T4 sequence (whole entry): T2 sequence (P0DMS8 whole entry)

Row | Compound | pKi (Adenosine receptor A1 [3]) | pKi (Adenosine receptor A3 [4]) | inhibition [5] [%] | also measured
1 | Cn1c(=O)c2[nH]c(C3CCCC3)nc2n(C)c1=O [8-CYCLOPENTYLTHEOPHYLLINE] |  |  |  | pKi (Adenosine receptor A1 [1]): 9.30; pKi (Adenosine receptor A3 [2]): 5.89
2 | O=C(Cc1ccccc1)Nc1nc2ccccc2n2c(=O)n(-c3ccccc3)nc12 | 8.20 | 8.43 | 62 | 
3 | O=C(Nc1ccccc1)Nc1nc2ccccc2n2c(=O)n(-c3ccccc3)nc12 |  | 6.56 |  | 
4 | O=c1n(-c2ccccc2)nc2c(NCCc3ccccc3)nc3ccccc3n12 | 8.32 | 6.70 | 59 | 
5 | O=c1n(-c2cccc(F)c2)nc2c(NC3CCCC3)nc3ccccc3n12 | 8.96 | 6.76 |  | pKi [6]: 6.83
6 | O=c1n(-c2cccc(F)c2)nc2c(NC3CCCCC3)nc3ccccc3n12 | 8.31 | 7.35 |  | pKi [7]: 7.18
7 | Cc1ccc(N2CN3C(=N2)C(=O)Nc2ccccc23)cc1 |  | 6.71 |  | inhibition [8]: 48%
8 | CCC(=O)Nc1nc2ccccc2n2c(=O)n(-c3ccccc3)nc12 | 8.03 | 7.80 |  | 
9 | O=c1n(-c2ccccc2)nc2c(NC3CCCC3)nc3ccccc3n12 | 9.38 | 7.26 |  | 
10 | Cc1cccc(-n2nc3c(NC4CCCC4)nc4ccccc4n3c2=O)c1 |  | 7.56 |  | 
11 | O=c1n(-c2ccccc2)nc2c(NCC(c3ccccc3)c3ccccc3)nc3ccccc3n12 |  |  |  | pKi (Adenosine receptor A1 [1]): 7.27; pKi (Adenosine receptor A3 [2]): 5.99
12 | O=c1n(-c2ccccc2)nc2c(NCc3ccccc3)nc3ccccc3n12 | 7.26 | 5.77 | 59 | 
13 | O=c1n(-c2ccccc2)nc2c(NCCCc3ccccc3)nc3ccccc3n12 | 7.75 | 7.39 | 61 | 
14 | Nc1cccc2c1nc(N)c1nn(-c3ccccc3)c(=O)n12 |  |  |  | inhibition [9]: 54%
15 | Nc1nc2c(NCc3ccccc3)cccc2n2c(=O)n(-c3ccccc3)nc12 | 6.14 |  |  | inhibition [9]: 30%; pKi [7]: 8.19
16 | Nc1nc2ccccc2n2c(=O)n(-c3cccc(F)c3)nc12 | 7.55 | 6.80 |  | 
17 | Cc1cccc(-n2nc3c(N)nc4ccccc4n3c2=O)c1 | 7.70 | 7.55 |  | 
18 | COc1ccc(NC(=O)Nc2nc3ccccc3n3c(=O)n(-c4ccccc4)nc23)cc1 | 5.59 | 6.02 |  | 
19 | Cc1cccc(-n2nc3c(NC4CCCCC4)nc4ccccc4n3c2=O)c1 | 8.38 | 6.26 | 41 | 
20 | O=c1n(-c2ccccc2)nc2c(NC3CCCCC3)nc3ccccc3n12 | 8.84 | 6.30 |  | 
21 | O=C(Nc1nc2ccccc2n2c(=O)n(-c3ccccc3)nc12)c1ccccc1 | 7.05 | 8.83 | 53 | 
22 | Nc1nc2ccccc2n2c(=O)n(-c3ccccc3)nc12 |  |  |  | inhibition [9]: 36%
23 | CC(=O)Nc1nc2ccccc2n2c(=O)n(-c3ccccc3)nc12 | 8.37 | 8.70 |  | 

Second part, led by results:

Row | pKi (Adenosine receptor A1 [3]) | pKi (Adenosine receptor A3 [4]) | inhibition [5] [%] | Compound | also measured
24 |  | 7.32 |  | Cc1ccc(-n2nc3c(N)nc4ccccc4n3c2=O)cc1 | 
25 |  | 6.32 |  | C#CCn1c(=O)c2nn(-c3ccccc3)c(=O)n2c2ccccc21 | 
26 | 6.51 | 7.44 | 53 | Cn1c(=O)c2nn(-c3ccccc3)c(=O)n2c2ccccc21 | 
27 | 6.51 | 7.34 |  | COc1ccc(-n2nc3c(N)nc4ccccc4n3c2=O)cc1 | 
28 | 6.37 | 6.48 | 37 | Nc1nc2ccccc2n2c(=O)n(-c3ccc(Cl)cc3)nc12 | 
29 |  | 6.86 | 8 | Cn1c(=O)c2nn(-c3ccc(Cl)cc3)c(=O)n2c2ccccc21 | inhibition [8]: 29%
30 |  | 6.30 | 0 | Cc1ccc(-n2nc3c(=O)n(C)c4ccccc4n3c2=O)cc1 | inhibition [8]: 22%
31 | 6.29 | 7.10 | 64 | O=c1[nH]c2ccccc2n2c(=O)n(-c3ccccc3)nc12 | 
32 | 6.36 | 7.04 | 5 | Cc1cccc(-n2nc3c(=O)[nH]c4ccccc4n3c2=O)c1 | 
33 | 5.99 | 6.94 |  | O=c1[nH]c2ccccc2n2c(=O)n(-c3ccc(Cl)cc3)nc12 | 
34 | 7.10 | 7.25 | 0 | O=c1n(-c2ccc(Cl)cc2)nc2c(NC3CCCCC3)nc3ccccc3n12 | 
35 | 6.81 | 7.60 | 0 | Cc1ccc(-n2nc3c(=O)[nH]c4ccccc4n3c2=O)cc1 | 
36 | 6.03 | 7.80 |  | COc1ccc(-n2nc3c(=O)[nH]c4ccccc4n3c2=O)cc1 | 
37 | 6.39 | 5.90 | 44 | CCCn1c(=O)c2nn(-c3ccccc3)c(=O)n2c2ccccc21 | 
38 | 6.70 | 7.20 | 20 | O=c1[nH]c2ccccc2n2c(=O)n(-c3cccc(F)c3)nc12 | 
